The values below come from ChEMBL document CHEMBL1137688, “Design, synthesis and antibacterial activity of novel actinonin derivatives containing benzimidazole heterocycles” (2009).

Common to all, as to format: functional
Assay [1] deals with Klebsiella pneumoniae. The experiment in a line: Antimicrobial activity against Klebsiella pneumoniae CMCC 46117 after 24 hrs by broth microdilution method. The settings on record: CMCC 46117, 24 h. A digest of the protocol: (§1)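 Broth microdilution in Mueller-Hinton broth. Compounds tested across a doubling-dilution series, with cefoperazone as the positive control. Plates incubated 24 h at 37 °C. MIC taken as the lowest concentration showing no visible bacterial growth.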

The test system of assay [2] is Staphylococcus aureus. The experiment in a line: Antimicrobial activity against Staphylococcus aureus CMCC 26112 after 24 hrs by broth microdilution method. The settings on record: CMCC 26112, 24 h. A digest of the protocol: as §1
For assay [3], the system named is Micrococcus luteus. Description: Antimicrobial activity against Sarcina lutea CMCC 28001 after 24 hrs by broth microdilution method. The settings on record: CMCC 28001, 24 h. A digest of the protocol: as §1

SMILES strings stand for the structures. Converted amounts (≈) assume the structure as drawn. Bounds are passed on as bounds.

For `CCCC[C@H](CC(=O)NO)C(=O)N[C@H](c1nc2cc(C)ccc2[nH]1)C(C)C`, the minimum inhibitory concentration (MIC) in assay [1] stood at 4 µg/mL (≈ 10.7 µM); in assay [2] it was 8 µg/mL (≈ 21.4 µM); in assay [3] it was 8 µg/mL (≈ 21.4 µM).
Consider `CCN1CCN(C(=O)N[C@@H](C(=O)N[C@@H]2C(=O)N3C(C(=O)O)=C(CSc4nnnn4C)CS[C@H]23)c2ccc(O)cc2)C(=O)C1=O` [CEFOPERAZONE], for which the MIC in assay [1], in assay [2] and in assay [3] was 0.25 µg/mL (≈ 0.387 µM) throughout.
Regarding `CCCC[C@H](CC(=O)NO)C(=O)N[C@H](c1nc2cc(C(=O)Nc3ccc(OC)cc3)ccc2[nH]1)C(C)C`, the MIC in assay [1] worked out at 16 µg/mL (≈ 31.4 µM); in assay [2] it was 32 µg/mL (≈ 62.8 µM); in assay [3], 16 µg/mL (≈ 31.4 µM).
As for `CCCC[C@H](CC(=O)NO)C(=O)N[C@H](c1nc2cc(C(=O)N3CCCCC3)ccc2[nH]1)C(C)C`, the MIC was 8 µg/mL (≈ 17 µM) in assay [1], greater than 64 µg/mL in assay [2] and greater than 64 µg/mL in assay [3].
Turning to `CCCC[C@H](CC(=O)NO)C(=O)N[C@H](c1nc2cc(C(=O)NC3CCCCC3)ccc2[nH]1)C(C)C`, the MIC in assay [1] was found to be 32 µg/mL (≈ 65.9 µM); in assay [2] it was 64 µg/mL (≈ 132 µM); in assay [3], 64 µg/mL (≈ 132 µM).
As to `CCCC[C@H](CC(=O)NO)C(=O)N[C@H](c1nc2cc(OC)ccc2[nH]1)C(C)C`, the MIC in assay [1], in assay [2] and in assay [3] was 8 µg/mL (≈ 20.5 µM) in each case.
Consider `CCCC[C@H](CC(=O)NO)C(=O)N[C@H](c1nc2ccccc2[nH]1)C(C)C`, for which the minimum inhibitory concentration (MIC) is 0.5 µg/mL (≈ 1.39 µM) in assay [1], 2 µg/mL (≈ 5.55 µM) in assay [2] and 4 µg/mL (≈ 11.1 µM) in assay [3].
In the same order, the values of `CCCC[C@H](CC(=O)NO)C(=O)N[C@H](c1nc2cc(C(=O)N3CCOCC3)ccc2[nH]1)C(C)C` are 8 µg/mL (≈ 16.9 µM), 16 µg/mL (≈ 33.8 µM) and 16 µg/mL (≈ 33.8 µM).
